Test results: ChEMBL document CHEMBL1142730, “Design of HIV-1 protease inhibitors active on multidrug-resistant virus” (J Med Chem, 2005)
≈ marks a conversion by molar mass, not a printed value.

Assays:
[1] = molecular target: T1, Human immunodeficiency virus type 1 protease (Human immunodeficiency virus 1, UniProt Q72874); experiment: (§1) Binding affinity against HIV-1 protease
[2] = species: Rattus norvegicus; experiment: In vitro metabolic stability value after 30 min of incubation with liver microsomes of rat was determined; assay type: functional; settings: Microsome
In short: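 Compound at 10 µM incubated at 37 °C with dog, human or rat liver microsomes. Residual parent compound quantified directly by LC-MS. Value is percent parent remaining after 30 min.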

[3] = test system: Human immunodeficiency virus 1; experiment: Toxicity value against wild type HIV-1 IIIB was determined; assay type: functional
In short: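 MT4 cells (150 000 cells/mL) mock-infected, run in parallel with HIV-infected cultures over an identical compound concentration range. Incubated 3 days at 37 °C, 5% CO₂. Reduced expression of the […] GFP reporter serves as the toxicity marker.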

[4] = test system: Human immunodeficiency virus 1; experiment: Protease inhibitory activity against HIV-1 r13025 mutant strain was determined; assay type: functional, organism-based
[5] = test system: Human immunodeficiency virus 1; experiment: Protease inhibitory activity against HIV-1 r13034 mutant strain was determined; assay type: functional, organism-based
[6] = test system: Human immunodeficiency virus 1; experiment: Protease inhibitory activity against HIV-1 r13363 mutant strain was determined; assay type: functional, organism-based
[7] = test system: Human immunodeficiency virus 1; experiment: Protease inhibitory activity against HIV-1 GSS004421 mutant strain was determined; assay type: functional, organism-based
[8] = test system: Human immunodeficiency virus 1; experiment: Protease inhibitory activity against wild type HIV-1 IIIB was determined; assay type: functional, organism-based
[9] = test system: Caco-2; experiment: In vitro increase in apparent permeability from apical to basolateral was determined in Caco-2 (human colon carcinoma) cells; assay type: functional, cell-based
In short: (§2)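 Caco-2 monolayer apparent permeability measured apical-to-basolateral and basolateral-to-apical; reported as Papp in cm/s (×10⁶).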

[10] = test system: Caco-2; experiment: In vitro increase in apparent permeability from basolateral to apical was determined in Caco-2 (human colon carcinoma) cells; assay type: functional, cell-based; in short: as §2
[11] = In vitro solubility at was determined; pH=5; assay type: ADME
In short: (§3)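 Aqueous solubility measured at pH 5 and pH 7, expressed in […].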

[12] = In vitro solubility at was determined; pH=7; assay type: ADME; in short: as §3
[13] = Maximum plasma concentration value in dog was determined at a dosage of 20 mg/kg; assay type: ADME, organism-based, Canis lupus familiaris; parameters: dose 20 mg/kg
In short: (§4)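 Oral dosing in dog at 20 mg/kg, coadministered with ritonavir. Compound given as a solution in PEG400 or in 40% w/v hydroxypropyl-β-cyclodextrin with 2% citric acid. Plasma Cmax, Tmax, t1/2 and AUC determined.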

[14] = Maximum plasma concentration value in wistar rat was determined at a dosage of 20 mg/kg; assay type: ADME, organism-based; parameters: dose 20 mg/kg
In short: (§5)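 Wistar rats, single-dose study at 20 mg/kg, compound formulated in PEG400. Plasma Cmax, Tmax, t1/2 and AUC determined.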

[15] = In vivo half life value in dog was determined at a dosage of 20 mg/kg; assay type: ADME, organism-based, Canis lupus familiaris; parameters: dose 20 mg/kg; in short: as §4
[16] = In vivo area under the concentration time curve value in wistar rat was determined at a dosage of 20 mg/kg; assay type: ADME, organism-based; parameters: dose 20 mg/kg; in short: as §5
[17] = In vivo time to reach maximum plasma concentration value in wistar rat was determined at a dosage of 20 mg/kg; assay type: ADME, organism-based; parameters: dose 20 mg/kg; in short: as §5
[18] = molecular target: T1, Human immunodeficiency virus type 1 protease; experiment: as §1; remark: listed apart in the source
In short: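 Isothermal titration calorimetry by displacement: the protease was pre-titrated with acetylpepstatin (300 µM) as the weaker binder, then the inhibitor (125 or 200 µM in the syringe) was injected to saturation into protease (9–21 µM). Buffer was 10 mM sodium acetate pH 5.0, 2% DMSO, 2 mM TCEP. Heats of dilution were subtracted, and each run was done at least twice.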

[19] = In vivo area under the concentration time curve value in dog was determined at a dosage of 20 mg/kg; assay type: ADME, organism-based, Canis lupus familiaris; parameters: dose 20 mg/kg; in short: as §4
[20] = In vivo time to reach maximum plasma concentration value in dog was determined at a dosage of 20 mg/kg; assay type: ADME, organism-based, Canis lupus familiaris; parameters: dose 20 mg/kg; in short: as §4
[21] = In vivo half life value in wistar rat was determined at a dosage of 20 mg/kg; assay type: ADME, organism-based; parameters: dose 20 mg/kg; in short: as §5

Row | Structure (SMILES) | Metabolic stability [2] [%] | pCC50 [3] | pEC50 [4] | pEC50 [5] | pEC50 [6] | pEC50 [7] | EC50 [8] [nM] | Papp [9] [×10⁻⁶ cm/s] | Papp [10] [×10⁻⁶ cm/s] | Cmax [14] [ng/mL] | AUC [16] [ng·h/mL] | Tmax [17] [h] | also measured
1 | CC(C)CN(CC(O)C(Cc1ccccc1)NC(=O)OC1CCOC1)S(=O)(=O)c1ccc(N)cc1 (stereo not drawn) | – | – | – | – | – | – | – | – | – | – | – | – | Kd [1]: 0.4 nM
2 | CNc1nc2ccc(S(=O)(=O)N(CC(C)C)C[C@@H](O)[C@H](Cc3ccccc3)NC(=O)O[C@H]3CO[C@H]4OCC[C@H]43)cc2o1 | 70 | < 4.49 | 8.13 | 8.61 | 7.5 | 8.07 | 2 | 17.6 | 24 | 927 | 1200 | 1.4 | solubility [11]: 10 µg/mL (≈ 16.6 µM); solubility [12]: < 10 µg/mL; Cmax [13]: 986 ng/mL; half-life [15]: 0.9 h; Kd [18]: 0.9 nM; AUC [19]: 2030 ng·h/mL; Tmax [20]: 2 h
3 | CC(C)CN(C[C@@H](O)[C@H](Cc1ccccc1)NC(=O)O[C@H]1CO[C@H]2OCC[C@H]21)S(=O)(=O)c1ccc2nc(N)oc2c1 | 90 | < 4.49 | 8.21 | 8.19 | 7.6 | 8.06 | 11.7 | 3.8 | 23.8 | 260 | 448 | 1 | half-life [21]: 1.6 h
